Experimental data from different studies.
Lines come from different studies, so protocols differ.
Target: Mitogen-activated protein kinase 13 (MAPK13, Homo sapiens, UniProt O15264)

Compound	effect on	mode	method	concentration	measurement	value
O=C(NS(=O)(=O)c1ccc(NCC2CCOCC2)c([N+](=O)[O-])c1)c1ccc(N2CCN(Cc3ccc(C(F)(F)F)cc3-c3ccc(Cl)cc3)CC2)cc1Oc1cnc2[nH]ccc2c1	cell-free assay		competition with immobilised ligand	1 µM	remaining binding	99%
COc1cc(-c2cc(-c3ccc(N4CCNCC4)cc3)cnc2C)cc(OC)c1OC	enzyme activity	inhibitor		1 µM	inhibition	1%
CN(C)C1CCN(CC#Cc2nn(C3CCCC3)c3nc(NCc4ccccc4)ncc23)C1 (stereo not drawn)	enzyme activity	inhibitor	FRET	1 µM	inhibition	0%
CC(C)(C)c1nc(-c2cccc(NS(=O)(=O)c3c(F)cccc3F)c2F)c(-c2ccnc(N)n2)s1	enzyme activity	inhibitor	radiometric	1 µM	remaining activity	85%
CNC(=O)c1ccc(Nc2ncc(C(F)(F)F)c(NCc3nccnc3N(C)S(C)(=O)=O)n2)cc1	cell-free assay		competition with immobilised ligand	0.1 µM	remaining binding	91%
Cn1c2c(c3ccc(Cl)c(Cl)c31)C(C#N)C1(CCNCC1)NC2=O (racemic)	thermal stability		DSF	10 µM	ΔTm	0.5 °C
O=C1NC(=O)c2cc(Nc3ccc(F)cc3)c(Nc3ccc(F)cc3)cc21	cell-free assay			0.5 µM	remaining signal	99.4%
O=C(O)[C@@H]1[C@@H](Cn2nnc3ccccc3c2=O)CC[C@H]1C(=O)c1ccc(OCCC2CCOCC2)cc1	cell-free assay		competition with immobilised ligand	1 µM	remaining binding	94%
CNC(=O)c1cc(Oc2ccc(NC(=O)Nc3ccc(Cl)c(C(F)(F)F)c3)cc2)ccn1	enzyme activity	inhibitor		0.3 µM	inhibition	-6%
O=C(Nc1cnn(-c2csc(C(=O)NC3COC3)c2)c1)Nc1c(F)cccc1Cl	enzyme activity	inhibitor		5 µM	remaining activity	98.4%
CC/C(=N\NC(=O)NCc1cccc(O)c1)c1ccc(O)c(C)c1O	enzyme activity	inhibitor		0.1 µM	inhibition	-2.6%
Cn1c2c(c3ccc(Cl)c(Cl)c31)C(C#N)C(C)(C)NC2=O (stereo not drawn)	thermal stability		DSF	10 µM	ΔTm	1.4 °C
COc1cc(Nc2cnc(C#N)c(O[C@H](C)CN(C)C)n2)ncc1-c1cnn(C)c1	enzyme activity	inhibitor	radiometric	10 µM	remaining activity	73%
COc1cc(/C=C/C(=O)CC(=O)/C=C/c2ccc(O)c(OC)c2)ccc1O	enzyme activity	inhibitor		1 µM	activity vs control	105%
O=C1Nc2ccc(Cl)cc2C1=Cc1cc(Cl)c(O)c(Cl)c1	cell-free assay			0.5 µM	remaining signal	97.8%
O=C(Nc1ccc(Oc2ccc(F)cc2)cc1)N1CCc2ncccc2[C@H]1c1ccc(F)cc1	cell-free assay		competition with immobilised ligand	1 µM	remaining binding	96%
Cn1c2c(c3ccc(Cl)c(Cl)c31)C(C#N)C1(CCCC1)NC2=O (stereo not drawn)	thermal stability		DSF	10 µM	ΔTm	-0.1 °C
CC(C)(C)C(=O)c1sc(NC2CCCCC2)nc1N	enzyme activity	inhibitor		10 µM	remaining activity	102%

Compound	effect on	mode	method	concentration	measurement	value
O=C(Nc1cccnn1)N1CCC(=Cc2cccc(Oc3ccc(C(F)(F)F)cn3)c2)CC1	cell-free assay		competition with immobilised ligand	1 µM	remaining binding	86%
Cc1ccc(C(=O)Nc2ccc(CN3CCN(C)CC3)c(C(F)(F)F)c2)cc1C#Cc1cnc2cccnn12	enzyme activity	inhibitor		23.5 nM	remaining activity	93%
Cc1nccc(COC(=O)N2C[C@@H]3[C@@H](CNC(=O)c4ccc5[nH]nnc5c4)[C@@H]3C2)n1	cell-free assay		competition with immobilised ligand	1 µM	remaining binding	98%
Cc1sc(C(=O)NC2COC2)cc1-n1cc(NC(=O)Nc2c(F)cccc2Cl)cn1	enzyme activity	inhibitor		10 µM	remaining activity	89.2%
CCN(CC)c1ccc(C2=NNC(=O)CC2C)cc1[N+](=O)[O-] (stereo not drawn)	enzyme activity	inhibitor		10 µM	remaining activity	97%
COc1cc2ncnc(Nc3ccc(Oc4ccccc4)cc3C)c2cc1OC	enzyme activity	inhibitor		1 µM	inhibition	1%
Cc1ccc(Nc2nccc(N(C)c3ccc4c(C)n(C)nc4c3)n2)cc1S(N)(=O)=O	enzyme activity	inhibitor		0.3 µM	inhibition	-11%
CCOc1cc(-c2nncn2C)ccc1Nc1ncc2cc(C)nc(NCC(C)(C)C)c2n1	enzyme activity	inhibitor	FRET	1 µM	inhibition	< 15%
Cc1cc(NC(=O)c2cccc3cc(-c4cccc5[nH]nc(N)c45)ccc23)ccc1F	enzyme activity	inhibitor		0.1 µM	activity vs control	101%
O=C(O)c1cc(-c2ccc(C3CCNCC3)cc2)c2ccc(-c3ccc(C(F)(F)F)cc3)cc2c1	cell-free assay		competition with immobilised ligand	1 µM	remaining binding	97%
FC(F)c1nc2ccccc2n1-c1nc(N2CCOCC2)nc(N2CCOCC2)n1	enzyme activity	inhibitor		10 µM	remaining activity	107%
Cn1c2c(Cl)c(Cl)ccc2c2cn[nH]c(=O)c21	thermal stability		DSF	10 µM	ΔTm	0 °C
CNC(=O)c1cc2c(Oc3ccc(NC(=O)C4(C(=O)Nc5ccc(F)cc5)CC4)cc3)ccnc2cc1OC	enzyme activity	inhibitor	radiometric	1 µM	inhibition	83%
Cn1c2c(Cl)c(Cl)ccc2c2cc[nH]c(=O)c21	thermal stability		DSF	10 µM	ΔTm	-0.4 °C
CN(c1ncccc1CNc1nc(Nc2ccc3c(c2)CC(=O)N3)ncc1C(F)(F)F)S(C)(=O)=O	enzyme activity	inhibitor		1 µM	inhibition	42.1%
Cn1c2c(c3ccc(Cl)c(Cl)c31)C(C#N)C1(CCN(C(=O)OC(C)(C)C)CC1)NC2=O (racemic)	thermal stability		DSF	10 µM	ΔTm	-0.1 °C
CC1=C(C#N)[C@@H](c2ccc3[nH]nc(C)c3c2)C(C#N)=C(c2ccc(Cl)cc2)N1	cell-free assay		competition with immobilised ligand	1 µM	remaining binding	100%
CCN(CC)CCNC(=O)c1c(C)[nH]c(/C=C2\C(=O)Nc3ccc(F)cc32)c1C	enzyme activity	inhibitor		10 µM	inhibition	-5%
